The source made the active and inactive calls. The calls are words filed in the database; no cut-off is given here.
Key:
[1] = molecular target: Metabotropic glutamate receptor 4 (Rattus norvegicus) (UniProt P31423); assay: Displacement of [3H]ML128 from rat mGlu4 receptor expressed in CHO cells at 10 uM after 30 mins by liquid scintillation counting analysis; format: cell-based
How it was run: (§1)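 Whole freshly harvested CHO cells stably expressing rat mGlu4 (G418-selected), 50 000 per tube, incubated with 10 nM [3H]1 plus competitor (0.01 nM–10 μM) 30 min at room temperature. Cells pelleted at 4 °C, washed three times with cold medium, lysed in 0.5% NaOH at 56 °C, then counted by liquid scintillation. Nonspecific binding defined with 10 μM unlabeled 1. Triplicates.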

[2] = molecular target: Metabotropic glutamate receptor 4 (Rattus norvegicus, UniProt P31423); assay: Displacement of [3H]ML128 from rat mGlu4 receptor expressed in CHO cells after 30 mins by liquid scintillation counting analysis; format: cell-based; how it was run: as §1
Sequence of Metabotropic glutamate receptor 4 (P31423 whole entry): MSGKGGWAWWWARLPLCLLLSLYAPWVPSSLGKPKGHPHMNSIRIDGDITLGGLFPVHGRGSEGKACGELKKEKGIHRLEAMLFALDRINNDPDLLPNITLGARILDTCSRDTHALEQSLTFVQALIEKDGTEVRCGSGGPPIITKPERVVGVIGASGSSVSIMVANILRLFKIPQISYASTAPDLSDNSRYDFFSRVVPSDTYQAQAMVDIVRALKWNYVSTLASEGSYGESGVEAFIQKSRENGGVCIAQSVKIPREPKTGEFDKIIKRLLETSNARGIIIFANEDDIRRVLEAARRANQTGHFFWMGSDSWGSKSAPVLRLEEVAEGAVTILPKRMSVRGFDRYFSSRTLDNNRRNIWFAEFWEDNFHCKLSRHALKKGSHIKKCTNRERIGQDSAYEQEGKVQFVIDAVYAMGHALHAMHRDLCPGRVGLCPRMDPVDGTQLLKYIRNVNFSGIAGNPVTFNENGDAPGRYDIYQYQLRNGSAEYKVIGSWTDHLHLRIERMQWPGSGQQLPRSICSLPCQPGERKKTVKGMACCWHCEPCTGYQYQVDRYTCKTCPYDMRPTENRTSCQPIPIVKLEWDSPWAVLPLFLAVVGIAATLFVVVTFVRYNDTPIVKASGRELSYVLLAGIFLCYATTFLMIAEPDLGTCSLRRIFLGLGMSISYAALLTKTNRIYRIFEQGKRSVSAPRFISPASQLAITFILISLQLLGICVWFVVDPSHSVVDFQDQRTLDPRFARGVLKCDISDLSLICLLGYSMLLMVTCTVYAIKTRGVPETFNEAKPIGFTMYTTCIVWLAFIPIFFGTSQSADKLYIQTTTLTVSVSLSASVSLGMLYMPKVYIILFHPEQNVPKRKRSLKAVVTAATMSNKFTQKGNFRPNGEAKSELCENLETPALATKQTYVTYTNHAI

[3] = molecular target: Metabotropic glutamate receptor 8 (Homo sapiens) (UniProt O00222); assay: Binding affinity to human mGlu8 receptor
Sequence of Metabotropic glutamate receptor 8 (Homo sapiens) (O00222 whole entry): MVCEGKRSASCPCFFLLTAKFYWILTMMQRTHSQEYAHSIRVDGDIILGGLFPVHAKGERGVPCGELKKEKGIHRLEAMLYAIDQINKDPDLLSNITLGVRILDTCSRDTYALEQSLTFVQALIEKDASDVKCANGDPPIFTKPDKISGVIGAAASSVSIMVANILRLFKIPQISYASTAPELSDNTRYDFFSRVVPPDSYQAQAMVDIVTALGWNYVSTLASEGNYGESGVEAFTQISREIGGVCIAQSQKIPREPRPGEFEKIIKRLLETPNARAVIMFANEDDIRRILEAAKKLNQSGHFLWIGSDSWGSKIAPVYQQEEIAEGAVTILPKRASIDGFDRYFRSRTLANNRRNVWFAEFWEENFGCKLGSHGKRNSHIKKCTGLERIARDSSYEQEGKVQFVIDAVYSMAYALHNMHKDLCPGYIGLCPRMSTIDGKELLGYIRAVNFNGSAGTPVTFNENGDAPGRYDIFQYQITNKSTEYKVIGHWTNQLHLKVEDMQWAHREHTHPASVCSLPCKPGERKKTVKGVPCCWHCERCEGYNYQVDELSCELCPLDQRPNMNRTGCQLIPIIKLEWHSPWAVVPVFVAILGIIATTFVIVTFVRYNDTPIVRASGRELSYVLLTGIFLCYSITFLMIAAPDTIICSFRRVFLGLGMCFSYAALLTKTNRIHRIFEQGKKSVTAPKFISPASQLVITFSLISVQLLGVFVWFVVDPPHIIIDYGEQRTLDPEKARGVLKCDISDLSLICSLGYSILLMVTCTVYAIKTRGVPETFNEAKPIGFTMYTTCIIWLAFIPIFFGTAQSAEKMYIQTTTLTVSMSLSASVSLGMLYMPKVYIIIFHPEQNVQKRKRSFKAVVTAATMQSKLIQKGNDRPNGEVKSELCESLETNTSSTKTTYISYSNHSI

[4] = molecular target: Metabotropic glutamate receptor 5 (Homo sapiens) (UniProt P41594); assay: Activity at human mGlu5 receptor expressed in CHO cells after 45 mins by intracellular inositol phosphates accumulation assay
Sequence of Metabotropic glutamate receptor 5 (Homo sapiens) (P41594 21-1212 limits assumed): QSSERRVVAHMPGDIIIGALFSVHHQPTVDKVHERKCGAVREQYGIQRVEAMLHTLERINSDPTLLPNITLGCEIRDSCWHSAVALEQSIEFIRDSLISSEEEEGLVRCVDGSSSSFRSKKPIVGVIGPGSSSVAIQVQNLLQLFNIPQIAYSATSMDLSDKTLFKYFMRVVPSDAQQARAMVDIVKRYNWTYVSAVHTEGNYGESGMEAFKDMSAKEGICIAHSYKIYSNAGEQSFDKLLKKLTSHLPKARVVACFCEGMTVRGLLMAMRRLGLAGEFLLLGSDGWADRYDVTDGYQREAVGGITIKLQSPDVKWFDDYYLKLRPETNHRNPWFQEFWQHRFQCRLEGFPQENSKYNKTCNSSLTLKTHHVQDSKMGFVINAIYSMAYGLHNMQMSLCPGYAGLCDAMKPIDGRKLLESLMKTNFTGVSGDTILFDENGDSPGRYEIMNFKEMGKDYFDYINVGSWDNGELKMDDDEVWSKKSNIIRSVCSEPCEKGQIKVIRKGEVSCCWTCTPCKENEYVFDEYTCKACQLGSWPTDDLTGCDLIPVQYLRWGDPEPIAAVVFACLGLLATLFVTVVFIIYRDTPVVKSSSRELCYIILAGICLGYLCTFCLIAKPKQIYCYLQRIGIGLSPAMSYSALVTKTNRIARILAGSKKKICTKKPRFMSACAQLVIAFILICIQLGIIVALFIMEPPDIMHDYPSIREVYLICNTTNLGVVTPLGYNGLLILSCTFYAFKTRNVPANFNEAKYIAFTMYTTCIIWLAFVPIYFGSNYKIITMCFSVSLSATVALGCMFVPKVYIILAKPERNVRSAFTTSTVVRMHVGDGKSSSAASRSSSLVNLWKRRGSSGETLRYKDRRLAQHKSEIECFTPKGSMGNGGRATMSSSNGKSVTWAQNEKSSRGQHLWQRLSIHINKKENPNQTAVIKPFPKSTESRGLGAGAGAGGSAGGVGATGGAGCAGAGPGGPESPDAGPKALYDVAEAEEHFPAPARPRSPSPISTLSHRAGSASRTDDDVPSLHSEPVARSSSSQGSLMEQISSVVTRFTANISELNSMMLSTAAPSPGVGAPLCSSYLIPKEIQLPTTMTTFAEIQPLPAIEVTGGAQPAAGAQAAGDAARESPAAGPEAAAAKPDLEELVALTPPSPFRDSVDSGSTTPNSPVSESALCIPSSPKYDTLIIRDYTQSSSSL

[5] = molecular target: Metabotropic glutamate receptor 1 (Homo sapiens) (UniProt Q13255); assay: Activity at human mGlu1 receptor expressed in CHO cells after 45 mins by intracellular inositol phosphates accumulation assay
Sequence of Metabotropic glutamate receptor 1 (Homo sapiens) (Q13255 19-1194 limits assumed): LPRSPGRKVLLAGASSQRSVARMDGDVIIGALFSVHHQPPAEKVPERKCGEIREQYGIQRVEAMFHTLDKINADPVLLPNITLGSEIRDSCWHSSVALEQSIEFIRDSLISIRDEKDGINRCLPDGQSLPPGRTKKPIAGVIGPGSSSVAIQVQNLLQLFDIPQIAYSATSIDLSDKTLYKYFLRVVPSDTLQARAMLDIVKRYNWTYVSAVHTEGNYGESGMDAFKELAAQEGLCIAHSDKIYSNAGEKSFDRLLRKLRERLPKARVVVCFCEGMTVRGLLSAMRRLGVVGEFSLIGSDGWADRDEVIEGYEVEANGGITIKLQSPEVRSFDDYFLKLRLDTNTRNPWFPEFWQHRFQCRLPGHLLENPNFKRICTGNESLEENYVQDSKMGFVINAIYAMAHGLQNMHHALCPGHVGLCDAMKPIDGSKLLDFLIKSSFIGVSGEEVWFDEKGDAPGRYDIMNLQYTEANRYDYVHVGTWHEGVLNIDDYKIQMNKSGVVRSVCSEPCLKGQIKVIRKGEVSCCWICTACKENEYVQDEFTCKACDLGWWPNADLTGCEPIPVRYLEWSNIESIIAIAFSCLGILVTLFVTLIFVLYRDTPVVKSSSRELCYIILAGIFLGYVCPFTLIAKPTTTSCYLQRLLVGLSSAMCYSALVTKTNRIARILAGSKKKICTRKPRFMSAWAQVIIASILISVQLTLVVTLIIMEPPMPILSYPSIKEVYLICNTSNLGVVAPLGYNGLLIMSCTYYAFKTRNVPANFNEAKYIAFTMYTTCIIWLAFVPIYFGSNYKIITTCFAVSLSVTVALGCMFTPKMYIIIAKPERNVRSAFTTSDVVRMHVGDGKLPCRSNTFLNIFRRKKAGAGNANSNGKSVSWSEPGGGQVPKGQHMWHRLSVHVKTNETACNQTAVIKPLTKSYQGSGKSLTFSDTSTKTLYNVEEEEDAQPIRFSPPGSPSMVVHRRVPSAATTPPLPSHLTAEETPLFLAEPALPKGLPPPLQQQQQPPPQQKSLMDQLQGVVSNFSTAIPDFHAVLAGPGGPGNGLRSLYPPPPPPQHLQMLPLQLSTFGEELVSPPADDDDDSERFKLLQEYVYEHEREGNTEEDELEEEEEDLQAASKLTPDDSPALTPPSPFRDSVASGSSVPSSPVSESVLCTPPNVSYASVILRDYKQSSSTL

[6] = tested on: Cerebellum (Macaca mulatta); assay: Drug uptake in rhesus monkey cerebellum at 189 MBq, iv after 20 mins by PET imaging analysis; details: in vivo
Macaca mulatta = assay: Drug uptake in rhesus monkey hippocampus at 189 MBq, iv after 40 mins by PET imaging analysis; details: in vivo
Thalamus [7] = assay: Drug uptake in Sprague-Dawley rat thalamus at 37 MBq, iv administered 5 mins post MTEP.HCl challenge measured after 20 mins by PET imaging analysis; format: ADME, organism-based; details: in vivo
How it was run: (§2)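 Male Sprague–Dawley rats under 1.0–1.5% isoflurane/nitrous oxide received [18F]3 (37 MBq) via tail-vein catheter. Dynamic PET was acquired for 60 min, followed by CT for anatomy and attenuation correction. Regional brain time–activity curves were generated. For blocking, animals were given iv 5 min before tracer either 2·HCl 10 mg/kg in saline with 10% ethanol and 10% Tween20 (n = 4) or MTEP·HCl 10 mg/kg in 0.9% saline (n = 3).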

[8] = tested on: Hippocampus (Macaca mulatta); assay: Drug uptake in rhesus monkey hippocampus at 189 MBq, iv after 20 mins by PET imaging analysis; details: in vivo
Hippocampus [9] = assay: Drug uptake in Sprague-Dawley rat hippocampus at 37 MBq, iv administered 5 mins post MTEP.HCl challenge measured after 20 mins by PET imaging analysis; format: ADME, organism-based; details: in vivo; how it was run: as §2
[10] = tested on: Thalamus (Macaca mulatta); assay: Drug uptake in rhesus monkey thalamus at 189 MBq, iv after 20 mins by PET imaging analysis; details: in vivo
Cortex [11] = assay: Drug uptake in Sprague-Dawley rat cortex at 37 MBq, iv after 20 mins by PET imaging analysis; format: ADME, organism-based; details: in vivo; how it was run: as §2
Cerebellum [12] = assay: Drug uptake in Sprague-Dawley rat cerebellum at 37 MBq, iv administered 5 mins post MTEP.HCl challenge measured after 20 mins by PET imaging analysis; format: ADME, organism-based; details: in vivo; how it was run: as §2
[13] = Drug metabolism in iv dosed rhesus monkey blood after 5 mins; details: in vivo
[14] = tested on: Thalamus (Macaca mulatta); assay: Drug uptake in rhesus monkey thalamus at 189 MBq, iv after 40 mins by PET imaging analysis; details: in vivo
[15] = Drug metabolism in iv dosed Sprague-Dawley rat blood after 5 mins; format: ADME, organism-based; details: read-out: Drug metabolism
Brain [16] = assay: Drug uptake in Sprague-Dawley rat whole brain at 37 MBq, iv administered 5 mins post N-(3-(difluoromethoxy)phenyl)-2-picolinamide hydrochloride challenge measured after 20 mins by PET imaging analysis; format: ADME, organism-based; details: in vivo; how it was run: as §2
[17] = tested on: Striatum (Macaca mulatta); assay: Drug uptake in rhesus monkey striatum at 189 MBq, iv after 3 mins by PET imaging analysis; details: in vivo, 0.05 h
Cerebellum [18] = assay: Drug uptake in Sprague-Dawley rat cerebellum at 37 MBq, iv administered 5 mins post N-(3-(difluoromethoxy)phenyl)-2-picolinamide hydrochloride challenge measured after 20 mins by PET imaging analysis; format: ADME, organism-based; details: in vivo; how it was run: as §2
Striatum [19] = assay: Drug uptake in Sprague-Dawley rat striatum at 37 MBq, iv administered 5 mins post N-(3-(difluoromethoxy)phenyl)-2-picolinamide hydrochloride challenge measured after 20 mins by PET imaging analysis; format: ADME, organism-based; details: in vivo; how it was run: as §2
Brain [20] = assay: Drug uptake in Sprague-Dawley rat whole brain at 37 MBq, iv after 20 mins by PET imaging analysis; format: ADME, organism-based; details: in vivo; how it was run: as §2
[21] = tested on: Cerebellum (Macaca mulatta); assay: Drug uptake in rhesus monkey cerebellum at 189 MBq, iv after 3 mins by PET imaging analysis; details: in vivo, 0.05 h
Cortex [22] = assay: Drug uptake in Sprague-Dawley rat cortex at 37 MBq, iv administered 5 mins post N-(3-(difluoromethoxy)phenyl)-2-picolinamide hydrochloride challenge measured after 20 mins by PET imaging analysis; format: ADME, organism-based; details: in vivo; how it was run: as §2
Hippocampus [23] = assay: Drug uptake in Sprague-Dawley rat hippocampus at 37 MBq, iv after 20 mins by PET imaging analysis; format: ADME, organism-based; details: in vivo; how it was run: as §2
Striatum [24] = assay: Drug uptake in Sprague-Dawley rat striatum at 37 MBq, iv administered 5 mins post MTEP.HCl challenge measured after 20 mins by PET imaging analysis; format: ADME, organism-based; details: in vivo; how it was run: as §2
Striatum [25] = assay: Drug uptake in Sprague-Dawley rat striatum at 37 MBq, iv after 20 mins by PET imaging analysis; format: ADME, organism-based; details: in vivo; how it was run: as §2
[26] = tested on: Striatum (Macaca mulatta); assay: Drug uptake in rhesus monkey striatum at 189 MBq, iv after 20 mins by PET imaging analysis; details: in vivo
[27] = tested on: Thalamus (Macaca mulatta); assay: Drug uptake in rhesus monkey thalamus at 189 MBq, iv after 3 mins by PET imaging analysis; details: in vivo, 0.05 h
[28] = tested on: Striatum (Macaca mulatta); assay: Drug uptake in rhesus monkey striatum at 189 MBq, iv after 40 mins by PET imaging analysis; details: in vivo
Brain [29] = assay: Drug uptake in Sprague-Dawley rat whole brain at 37 MBq, iv administered 5 mins post MTEP.HCl challenge measured after 20 mins by PET imaging analysis; format: ADME, organism-based; details: in vivo; how it was run: as §2
Cerebellum [30] = assay: Drug uptake in Sprague-Dawley rat cerebellum at 37 MBq, iv after 20 mins by PET imaging analysis; format: ADME, organism-based; details: in vivo; how it was run: as §2
Thalamus [31] = assay: Drug uptake in Sprague-Dawley rat thalamus at 37 MBq, iv administered 5 mins post N-(3-(difluoromethoxy)phenyl)-2-picolinamide hydrochloride challenge measured after 20 mins by PET imaging analysis; format: ADME, organism-based; details: in vivo; how it was run: as §2
[32] = tested on: Hippocampus (Macaca mulatta); assay: Drug uptake in rhesus monkey hippocampus at 189 MBq, iv after 3 mins by PET imaging analysis; details: in vivo, 0.05 h
Cortex [33] = assay: Drug uptake in Sprague-Dawley rat cortex at 37 MBq, iv administered 5 mins post MTEP.HCl challenge measured after 20 mins by PET imaging analysis; format: ADME, organism-based; details: in vivo; how it was run: as §2
[34] = Drug uptake in rhesus monkey cerebellum at 189 MBq, iv after 40 mins by PET imaging analysis; details: in vivo
Thalamus [35] = assay: Drug uptake in Sprague-Dawley rat thalamus at 37 MBq, iv after 20 mins by PET imaging analysis; format: ADME, organism-based; details: in vivo; how it was run: as §2
Hippocampus [36] = assay: Drug uptake in Sprague-Dawley rat hippocampus at 37 MBq, iv administered 5 mins post N-(3-(difluoromethoxy)phenyl)-2-picolinamide hydrochloride challenge measured after 20 mins by PET imaging analysis; format: ADME, organism-based; details: in vivo; how it was run: as §2

Sequence of Metabotropic glutamate receptor 4 (Rattus norvegicus) (P31423 whole entry): as the sequence (P31423 whole entry) above

O=C(Nc1ccc(N2C(=O)c3cccc(I)c3C2=O)c(Cl)c1)c1ccccn1
inhibition [1]: 96% | IC50 ([2]; read-out: IC50): 26.3 nM | IC50 ([2]; read-out: pIC50 (converted)): 29.5 nM

O=C(Nc1ccc(N2C(=O)c3cccc(F)c3C2=O)c(Cl)c1)c1ccccn1
Activity [3]: Active | Activity [4]: Active | inhibition [1]: 99.4% | Activity [5]: Active | IC50 ([2]; read-out: IC50): 5.1 nM

O=C(Nc1ccc(N2C(=O)c3cccc([18F])c3C2=O)c(Cl)c1)c1ccccn1
Drug uptake [6]: 50% | Drug uptake (Macaca mulatta): Active | Drug uptake (Thalamus [7]): Active | Drug uptake [8]: 50% | Drug uptake (Hippocampus [9]): Active | Drug uptake [10]: 50% | Drug uptake (Cortex [11]): Active | Drug uptake (Cerebellum [12]): Active | Stability [13]: Unstable | Drug uptake [14]: Active | metabolised at 5 min [15]: 90% | Drug uptake (Brain [16]): Active | Drug uptake [17]: Active | Drug uptake (Cerebellum [18]): Active | Drug uptake (Striatum [19]): Active | Drug uptake (Brain [20]): Active | Drug uptake [21]: Active | Drug uptake (Cortex [22]): Active | Drug uptake (Hippocampus [23]): Active | Drug uptake (Striatum [24]): Active | Drug uptake (Striatum [25]): Active | Drug uptake [26]: 50% | Drug uptake [27]: Active | Drug uptake [28]: Active | Drug uptake (Brain [29]): Active | Drug uptake (Cerebellum [30]): Active | Drug uptake (Thalamus [31]): Active | Drug uptake [32]: Active | Drug uptake (Cortex [33]): Active | Drug uptake [34]: Active | Drug uptake (Thalamus [35]): Active | Drug uptake (Hippocampus [36]): Active

O=C(Nc1ccc(N2C(=O)c3cccc(Br)c3C2=O)c(Cl)c1)c1ccccn1
inhibition [1]: 96.6% | IC50 ([2]; read-out: IC50): 11.8 nM

COc1cc(NC(=O)c2ccccn2)ccc1Cl
inhibition [1]: 100%

Cc1cccc2c1C(=O)N(c1ccc(NC(=O)c3ccccn3)cc1Cl)C2=O
inhibition [1]: 99.4% | IC50 ([2]; read-out: IC50): 4.2 nM

O=C(Nc1cccc(OC(F)F)c1)c1ccccn1
inhibition [1]: 99.1%

— ChEMBL document CHEMBL3351329, “Radiosynthesis and evaluation of an 18F-labeled positron emission tomography (PET) radioligand for metabotropic glutamate receptor subtype 4 (mGlu4)” (J Med Chem, 2014)
